From article PMC10201403 (Bioorganic & medicinal chemistry, 2023)
Values joined by “and” are separate entries in the source; they are usually repeats but may differ in a detail not shown here. Identical values can stand only once. “Also recorded” adds a separate entry of the source. Counter-ions that a name gives are not always drawn. Like-named read-outs stand apart in the source and are kept apart here. One block for each molecule: values may come before it.

What was measured:
C. hominis = settings: gnotobiotic piglet; cited from earlier work
C. parvum [1] = settings: acute and chronic mouse models; cited from earlier work
C. parvum [2] = settings: dairy calf; cited from earlier work
C. parvum [3] = assay: In vitro Cryptosporidium parvum-infected HCT-8 cell assay; assay type: cell-based; settings: for LipE (pEC50 minus logP): Cp pEC50 and calculated logP; for EC50: Cryptosporidium parvum, HCT-8, read-out: EC50 in the Cp HCT-8 assay; for potency in the Cp HCT-8 assay, in words: C. parvum in HCT-8 cells
Cryptosporidium = settings: cited from earlier work
[4] = biological target: human potassium channel hERG (Homo sapiens, UniProt Q12809); assay: [3H]-dofetilide competitive binding assay; settings: 10 μM
human potassium channel hERG, sequence (Q12809 whole entry): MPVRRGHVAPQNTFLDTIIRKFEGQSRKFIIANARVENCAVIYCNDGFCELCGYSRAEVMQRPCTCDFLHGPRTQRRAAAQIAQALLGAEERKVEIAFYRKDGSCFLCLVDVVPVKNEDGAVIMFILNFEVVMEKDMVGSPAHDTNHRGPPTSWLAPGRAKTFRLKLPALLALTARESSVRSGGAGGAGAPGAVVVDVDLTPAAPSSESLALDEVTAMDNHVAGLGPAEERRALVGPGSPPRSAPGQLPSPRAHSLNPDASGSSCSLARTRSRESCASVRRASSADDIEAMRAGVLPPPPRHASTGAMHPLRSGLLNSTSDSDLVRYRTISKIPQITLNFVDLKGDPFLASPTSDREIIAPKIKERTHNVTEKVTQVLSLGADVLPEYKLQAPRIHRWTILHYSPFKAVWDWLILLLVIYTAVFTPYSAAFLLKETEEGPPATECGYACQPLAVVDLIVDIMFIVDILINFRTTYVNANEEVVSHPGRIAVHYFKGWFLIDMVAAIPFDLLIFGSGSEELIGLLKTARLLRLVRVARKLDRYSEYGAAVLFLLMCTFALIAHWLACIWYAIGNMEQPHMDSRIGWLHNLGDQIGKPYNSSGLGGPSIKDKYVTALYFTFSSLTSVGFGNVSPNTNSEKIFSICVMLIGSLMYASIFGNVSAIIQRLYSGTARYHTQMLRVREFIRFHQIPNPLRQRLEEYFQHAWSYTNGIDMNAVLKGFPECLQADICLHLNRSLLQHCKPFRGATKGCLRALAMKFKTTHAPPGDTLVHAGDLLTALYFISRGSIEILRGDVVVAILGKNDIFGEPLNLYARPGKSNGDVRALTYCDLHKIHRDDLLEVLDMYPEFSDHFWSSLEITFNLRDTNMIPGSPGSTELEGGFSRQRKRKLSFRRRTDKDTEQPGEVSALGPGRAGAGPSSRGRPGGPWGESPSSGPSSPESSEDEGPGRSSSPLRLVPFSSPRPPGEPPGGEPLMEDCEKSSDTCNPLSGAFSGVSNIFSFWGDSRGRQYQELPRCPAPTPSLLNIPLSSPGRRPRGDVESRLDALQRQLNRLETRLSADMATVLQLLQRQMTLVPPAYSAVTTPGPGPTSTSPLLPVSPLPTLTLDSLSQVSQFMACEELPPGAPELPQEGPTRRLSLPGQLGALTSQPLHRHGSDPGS
In short: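 Radioligand competition on the human hERG potassium channel: test compound competes with [³H]-dofetilide, and binding is reported as percent inhibition of [³H]-dofetilide binding. Run by an outside contract laboratory.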

hERG channel = hERG channel (Homo sapiens, UniProt Q12809); assay: hERG-CHO automated patch clamp electrophysiology assay; assay type: cell-based; settings: 10 μM
hERG channel, sequence (Q12809 whole entry): as above

Compound: O=C(Nc1ccc(Cl)cc1)N1CCN(c2ccc3nncn3n2)CC1 [Compound 1]
oral efficacy in vivo (C. hominis): oral efficacy
oral efficacy in vivo (C. parvum [1]): oral efficacy
oral efficacy in vivo (C. parvum [2]): oral efficacy

LipE (pEC50 minus logP) (C. parvum [3]): 3.3
Compound: O=C(Cc1ccc(Cl)c(Cl)c1)N1CCN(c2ccc3nncn3n2)CC1 [Compound 2a, 1-(4-([1,2,4]triazolo[4,3-b]pyridazin-6-yl)piperazin-1-yl)-2-(3,4-dichlorophenyl)ethanone]
efficacy in vivo (Cryptosporidium): efficacious in vivo

Compound: O=C(Cc1ccc(Cl)c(Cl)c1)N1CCNCC1 [Compound 4, 2-(3,4-dichlorophenyl)-1-(piperazin-1-yl)ethanone hydrochloride]
EC50 (C. parvum [3]): ≥ 20 µM

EC50 (C. parvum [3]): ≥ 20 µM
Compound: CC(C)(C)OC(=O)N1CCN(C(=O)Cc2ccc(Cl)c(Cl)c2)CC1 [Compound 5, tert-Butyl 4-(2-(3,4-dichlorophenyl)acetyl)piperazine-1-carboxylate]

Compound: O=C(Cc1ccc(Cl)c(Cl)c1)N1CCN(c2ccccc2)CC1 [Compound 6a, 2-(3,4-dichlorophenyl)-1-(4-phenylpiperazin-1-yl)ethanone]
effect in the hERG binding assay, in words [4]: does not exhibit significant effect

Compound: O=C(Cc1ccc(Cl)c(Cl)c1)N1CCN(c2ncc([N+](=O)[O-])s2)CC1 [Compound 13, 2-(3,4-dichlorophenyl)-1-(4-(5-nitrothiazol-2-yl)piperazin-1-yl)ethanone]
potency in the Cp HCT-8 assay, in words (C. parvum [3]): weakly potent

LipE (pEC50 minus logP) (C. parvum [3]): 4.13
Compound: O=C(Cc1ccc(Cl)c(Cl)c1)N1CCN(C2=Nn3cnnc3CC2)CC1 [Compound 17a, 2-(3,4-dichlorophenyl)-1-(4-(7,8-dihydro-[1,2,4]triazolo[4,3-b]pyridazin-6-yl)piperazin-1-yl)ethanone]
reduction of inhibition in hERG patch-clamp assay relative to 2a (SLU-2633) (hERG channel): about two-fold
fold less potent than 2a (SLU-2633) (C. parvum [3]; ratio of Cp EC50 values): 7 fold and ~ 7 fold

Compound: O=C(Nc1ccc(Cl)c(Cl)c1)N1CCN(C2=Nn3cnnc3CC2)CC1 [Compound 17b, N-(3,4-dichlorophenyl)-4-(7,8-dihydro-[1,2,4]triazolo[4,3-b]pyridazin-6-yl)piperazine-1-carboxamide]
fold potency reduction compared to urea 2b (C. parvum [3]; ratio of Cp EC50 values): ~ 20 fold

Compound: O=C(Cc1ccc(Cl)c(Cl)c1)N1CCN(c2ccc3nccn3n2)CC1 [Compound 18a, 2-(3,4-dichlorophenyl)-1-(4-(imidazo[1,2-b]pyridazin-6-yl)piperazin-1-yl)ethanone]
potency in the Cp HCT-8 assay, in words (C. parvum [3]): drastically reduced the potency

Compound: O=C(Nc1ccc(Cl)c(Cl)c1)N1CCN(c2ccc3nccn3n2)CC1 [Compound 18b, N-(3,4-dichlorophenyl)-4-(imidazo[1,2-b]pyridazin-6-yl)piperazine-1-carboxamide]
potency in the Cp HCT-8 assay, in words (C. parvum [3]): drastically reduced the potency

EC50 (C. parvum [3]): 20 to 30 µM
Compound: O=C(Cc1ccc(Cl)c(Cl)c1)N1CCN(c2ccn3nccc3n2)CC1 [Compound 19, 2-(3,4-dichlorophenyl)-1-(4-(pyrazolo[1,5-a]pyrimidin-5-yl)piperazin-1-yl)ethanone]

EC50 (C. parvum [3]): 20 to 30 µM
Compound: O=C(Nc1ccc(Cl)c(Cl)c1)N1CCN(c2cn3ccnc3cn2)CC1 [Compound 20, N-(3,4-dichlorophenyl)-4-(imidazo[1,2-a]pyrazin-6-yl)piperazine-1-carboxamide]

EC50 (C. parvum [3]): 20 to 30 µM
Compound: O=C(Cc1ccc(Cl)c(Cl)c1)N1CCN(c2ccc3nonc3c2)CC1 [Compound 24, 1-(4-(benzo[c][1,2,5]oxadiazol-5-yl)piperazin-1-yl)-2-(3,4-dichlorophenyl)ethanone]

Compound: O=C(Nc1ccc(Cl)c(Cl)c1)N1CCN(c2nc3ccccc3[nH]2)CC1 [Compound 28, 4-(1H-benzo[d]imidazol-2-yl)-N-(3,4-dichlorophenyl)piperazine-1-carboxamide]
potency in the Cp HCT-8 assay, in words (C. parvum [3]): did not yield better potency

Compound: O=C(Cc1ccc(Cl)c(Cl)c1)N1CCN(c2nc3ccccc3o2)CC1 [Compound 29a, 1-(4-(benzo[d]oxazol-2-yl)piperazin-1-yl)-2-(3,4-dichlorophenyl)ethanone]
potency in the Cp HCT-8 assay, in words (C. parvum [3]): did not yield better potency

Compound: O=C(Cc1ccc(Cl)c(Cl)c1)N1CCN(c2nc3ccccc3s2)CC1 [Compound 29b, 1-(4-(benzo[d]thiazol-2-yl)piperazin-1-yl)-2-(3,4-dichlorophenyl)ethanone]
potency in the Cp HCT-8 assay, in words (C. parvum [3]): did not yield better potency

Compound: Nc1nc2nc(N3CCN(C(=O)Cc4ccc(Cl)c(Cl)c4)CC3)ccc2s1 [Compound 31b, 1-(4-(2-aminothiazolo[4,5-b]pyridin-5-yl)piperazin-1-yl)-2-(3,4-dichlorophenyl)ethanone]
potency in the Cp HCT-8 assay, in words (C. parvum [3]): low micromolar range; also recorded: modestly potent
fold more potent than methyl analog 31a (C. parvum [3]; ratio of Cp EC50 values): 5 fold
